Measurements gathered from unrelated publications.
Lines come from different studies, so protocols differ.
Target: Dual specificity tyrosine-phosphorylation-regulated kinase 1A (DYRK1A, Homo sapiens, UniProt Q13627)
Observed: enzyme activity
Mode: inhibitor

SMILES	technique	tested at	remaining activity [%]
COc1cc2nccc(Oc3ccc(NC(=S)NC(=O)c4ccccc4C)cc3)c2cc1OC	–	0.5 µM	95.4
Cc1cnc(NC2CCOCC2)nc1-n1cnc(C(=O)NC(CN)c2cc(F)cc(Cl)c2)c1 (stereo not drawn)	radiometric	1 µM	84
O=C(Nc1cnn(-c2csc(C(=O)NC3COC3)c2)c1)Nc1c(F)cccc1Cl	–	5 µM	75.1
Nc1nc(Nc2ccccc2)sc1C(=O)c1c(F)cccc1F	–	10 µM	10
O=c1c2ccccc2[nH]c(=S)n1CCN1CCC(=C(c2ccc(F)cc2)c2ccc(F)cc2)CC1	–	0.5 µM	99.9
CC(C)(O)[C@H]1CC[C@H](Nc2ccc3ncc(-c4cccc(C(F)(F)F)c4)n3n2)CC1	–	1 µM	22.1
CC(C)(C)c1nc2c(s1)c1nc(N)ncc1c1ccc(NS(=O)(=O)c3c(F)cccc3F)c(F)c12	radiometric	1 µM	88
O=C(O)c1ccc2c(c1)nc(Nc1ccc3ccccc3c1)c1ccncc12	radiometric	1 µM	2
FC(F)c1nc2ccccc2n1-c1nc(N2CCOCC2)nc(N2CCOCC2)n1	–	10 µM	78
COc1cccc(CCNc2nc3cc(C(=O)O)ccc3c3cnccc23)c1	radiometric	1 µM	12
COc1ccc(C(=O)Nc2sc3c(c2C(N)=O)CCCC3)cc1OC	–	0.5 µM	97.4
O=C(O)c1ccc2c(c1)nc(Nc1cccc(F)c1)c1ccncc12	radiometric	1 µM	0
O=C(Nc1cnn(-c2csc(C(=O)NC3COC3)c2)c1)Nc1ccccc1Cl	–	5 µM	86
O=C(O)c1ccc2c(c1)nc(NCCc1ccccc1)c1ccncc12	radiometric	1 µM	10
COc1cc(Nc2cnc(C#N)c(O[C@H](C)CN(C)C)n2)ncc1-c1cnn(C)c1	radiometric	10 µM	79
